The values below come from ChEMBL document CHEMBL2177043, “HIV-1 X4 activities of polycationic "viologen" based dendrimers by interaction with the chemokine receptor CXCR4: study of structure-activity relationship” (J Med Chem, 2012).

The structures appear in SMILES notation. Calls of active or inactive are those of the source. The rule behind the calls is not given here.

Data set [1] is described as follows: Cytotoxicity against human PBMC cells by MTT assay. The data set is classed as cell-based.
For data set [2], the target named is T1, C-C chemokine receptor type 5 (Homo sapiens, UniProt P51681). The experiment in a line: Antagonist activity against CCR5 expressed in U87.CD4.CCR5 cells assessed as inhibition of CCL3L1-induced calcium signaling incubated for 10 mins by FLIPR.
T1 sequence (P51681 whole entry, looked up): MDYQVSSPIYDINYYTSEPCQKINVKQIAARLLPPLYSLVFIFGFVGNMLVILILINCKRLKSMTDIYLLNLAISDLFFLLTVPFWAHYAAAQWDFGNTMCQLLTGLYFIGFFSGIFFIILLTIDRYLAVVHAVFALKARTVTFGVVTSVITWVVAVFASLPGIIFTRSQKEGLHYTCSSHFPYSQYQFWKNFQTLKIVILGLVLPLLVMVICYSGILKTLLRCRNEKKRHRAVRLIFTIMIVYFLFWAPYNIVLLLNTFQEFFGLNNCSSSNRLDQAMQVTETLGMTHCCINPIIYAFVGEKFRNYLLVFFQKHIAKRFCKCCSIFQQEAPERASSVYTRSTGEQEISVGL
In data set [3] the target is T2, C-X-C chemokine receptor type 4 (Homo sapiens, UniProt P61073). Nature of the data set: Inhibition of anti-CXCR4 mAbs clone 1D9 binding to CXCR4 in human SUPT1 cells incubated for 30 mins by FACS.
T2 sequence (P61073 whole entry): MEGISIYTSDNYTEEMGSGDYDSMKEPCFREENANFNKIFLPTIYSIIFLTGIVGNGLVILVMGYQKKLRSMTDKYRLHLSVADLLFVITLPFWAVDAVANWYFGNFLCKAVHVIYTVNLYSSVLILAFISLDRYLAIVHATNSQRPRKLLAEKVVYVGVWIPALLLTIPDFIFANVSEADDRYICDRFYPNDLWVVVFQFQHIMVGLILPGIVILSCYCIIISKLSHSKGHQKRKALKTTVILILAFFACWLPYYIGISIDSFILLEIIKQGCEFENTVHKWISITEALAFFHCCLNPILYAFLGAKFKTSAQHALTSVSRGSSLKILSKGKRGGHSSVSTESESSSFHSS
The target in data set [4] is T1, C-C chemokine receptor type 5. The experiment in a line: Agonist activity against CCR5 expressed in U87.CD4.CCR5 cells assessed as stimulation of calcium signaling incubated for 10 mins by FLIPR.
The subject of data set [5] is Human immunodeficiency virus 1. Nature of the data set: Antiviral activity against X4 HIV1 NL4.3 infected in human PBMC assessed as inhibition of viral replication pre-incubated for 30 mins measured 5 days post infection by MTT assay. In kind it is functional, organism-based. As to conditions: Human immunodeficiency virus 1, NL4.3. The gist of the method: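 Human PBMC infected with HIV-1 NL4.3. IC₅₀ is the concentration inhibiting viral replication by 50%, averaged over two independent experiments. Cytotoxicity (CC₅₀, 50% loss of PBMC viability) evaluated in the same assay.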
In general terms: Tetrazolium dyes change colour on reduction, which living cells bring about.

Data set [6] can be described thus: Cytotoxicity against human MT4 cells by MTT assay. The data set is classed as cell-based.
The subject of data set [7] is Human immunodeficiency virus 1. The experiment in a line: Antiviral activity against X4 HIV1 NL4.3 infected in human MT4 cells assessed as inhibition of viral replication pre-incubated for 30 mins […]. The data set is classed as functional, organism-based. As to conditions: Human immunodeficiency virus 1, NL4.3, MT4.
Data set [8] deals with T2, C-X-C chemokine receptor type 4. The experiment in a line: Agonist activity against CXCR4 expressed in U87.CD.CXCR4 cells assessed as stimulation of calcium signaling incubated for 10 mins by FLIPR. In kind it is functional, cell-based. The essentials:
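U87.CD4 cells stably carrying CXCR4 or CCR5, trypsinized and seeded at 2 × 10⁴ cells/well on 0.2% gelatin the day before. Loaded with Fluo-3 AM (4 μM, 45 min, 37 °C), washed, then exposed to test agents alone at varied concentrations in assay buffer for 10 min at 37 °C. Cytosolic Ca²⁺ rise monitored over time by FLIPR to detect any agonist-triggered signal.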

Data set [9] shares this target. The experiment in a line: Antagonist activity against CXCR4 expressed in U87.CD.CXCR4 cells assessed as inhibition of CXCL12-induced calcium signaling incubated for 10 mins by FLIPR. The data set is classed as functional, cell-based. The gist of the method:
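U87.CD4.CXCR4 cells seeded at 2 × 10⁴/well on 0.2% gelatin the day before, loaded with 4 μM Fluo-3 AM for 45 min at 37 °C, washed, then preincubated with compounds at varied concentrations in assay buffer for 10 min at 37 °C. Challenged with 25 ng/mL CXCL12; Ca²⁺ flux followed over time by FLIPR.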

For data set [10] the target is unchanged. Nature of the data set: Inhibition of anti-CXCR4 mAbs clone 12G5 binding to CXCR4 in human SUPT1 cells incubated for 30 mins by FACS. (In general: Flow cytometry measures light scatter and fluorescence of single cells or particles in a stream.)
Data set [11] has the same target. Nature of the data set: Inhibition of anti-CXCR4 mAbs clone 173 binding to CXCR4 in human SUPT1 cells incubated for 30 mins by FACS.
Data set [12] concerns the target T1, C-C chemokine receptor type 5. The experiment in a line: Antagonist activity against CCR5 expressed in U87.CD4.CCR5 cells assessed as inhibition of CCL3L1-induced calcium signaling incubated for 10 mins by FLIPR. The data set is classed as functional, cell-based. The essentials:
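U87.CD4.CCR5 cells seeded at 2 × 10⁴/well on 0.2% gelatin the day before, loaded with 4 μM Fluo-3 AM for 45 min at 37 °C, washed, then preincubated with compounds at varied concentrations in assay buffer for 10 min at 37 °C. Stimulated with 10 ng/mL LD78β (CCL3L1); Ca²⁺ flux recorded by FLIPR.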

Data set [13] has as its target T2, C-X-C chemokine receptor type 4. The experiment in a line: Inhibition of CXCL-12'AF647 binding to CXCR4 in human SUPT1 cells incubated for 15 mins by FACS. In kind it is cell-based. The gist of the method:
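SupT1 cells (high CXCR4) washed, then incubated 15 min at room temperature with compounds at varied concentrations in HBSS containing 20 mM HEPES and 0.2% BSA, pH 7.4. CXCL12-AF647 added at 25 ng/mL final for 30 min at room temperature. Cells washed, fixed in 1% paraformaldehyde, and read by flow cytometry on FL4.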

Consider `CC[n+]1ccc(-c2cc[n+](Cc3cc(C[n+]4ccc(-c5cc[n+](CC)cc5)cc4)cc(C[n+]4ccc(-c5cc[n+](Cc6cc(C[n+]7ccc(-c8cc[n+](Cc9cc(C[n+]%10ccc(-c%11cc[n+](CC)cc%11)cc%10)cc(C[n+]%10ccc(-c%11cc[n+](CC)cc%11)cc%10)c9)cc8)cc7)cc(C[n+]7ccc(-c8cc[n+](Cc9cc(C[n+]%10ccc(-c%11cc[n+](Cc%12cc(C[n+]%13ccc(-c%14cc[n+](Cc%15cc(C[n+]%16ccc(-c%17cc[n+](CC)cc%17)cc%16)cc(C[n+]%16ccc(-c%17cc[n+](CC)cc%17)cc%16)c%15)cc%14)cc%13)cc(C[n+]%13ccc(-c%14cc[n+](Cc%15cc(C[n+]%16ccc(-c%17cc[n+](CC)cc%17)cc%16)cc(C[n+]%16ccc(-c%17cc[n+](CC)cc%17)cc%16)c%15)cc%14)cc%13)c%12)cc%11)cc%10)cc(C[n+]%10ccc(-c%11cc[n+](Cc%12cc(C[n+]%13ccc(-c%14cc[n+](Cc%15cc(C[n+]%16ccc(-c%17cc[n+](CC)cc%17)cc%16)cc(C[n+]%16ccc(-c%17cc[n+](CC)cc%17)cc%16)c%15)cc%14)cc%13)cc(C[n+]%13ccc(-c%14cc[n+](Cc%15cc(C[n+]%16ccc(-c%17cc[n+](CC)cc%17)cc%16)cc(C[n+]%16ccc(-c%17cc[n+](CC)cc%17)cc%16)c%15)cc%14)cc%13)c%12)cc%11)cc%10)c9)cc8)cc7)c6)cc5)cc4)c3)cc2)cc1.F[P-](F)(F)(F)(F)F.F[P-](F)(F)(F)(F)F.F[P-](F)(F)(F)(F)F.F[P-](F)(F)(F)(F)F.F[P-](F)(F)(F)(F)F.F[P-](F)(F)(F)(F)F.F[P-](F)(F)(F)(F)F.F[P-](F)(F)(F)(F)F.F[P-](F)(F)(F)(F)F.F[P-](F)(F)(F)(F)F.F[P-](F)(F)(F)(F)F.F[P-](F)(F)(F)(F)F.F[P-](F)(F)(F)(F)F.F[P-](F)(F)(F)(F)F.F[P-](F)(F)(F)(F)F.F[P-](F)(F)(F)(F)F.F[P-](F)(F)(F)(F)F.F[P-](F)(F)(F)(F)F.F[P-](F)(F)(F)(F)F.F[P-](F)(F)(F)(F)F.F[P-](F)(F)(F)(F)F.F[P-](F)(F)(F)(F)F.F[P-](F)(F)(F)(F)F.F[P-](F)(F)(F)(F)F.F[P-](F)(F)(F)(F)F.F[P-](F)(F)(F)(F)F.F[P-](F)(F)(F)(F)F.F[P-](F)(F)(F)(F)F.F[P-](F)(F)(F)(F)F.F[P-](F)(F)(F)(F)F.F[P-](F)(F)(F)(F)F.F[P-](F)(F)(F)(F)F.F[P-](F)(F)(F)(F)F.F[P-](F)(F)(F)(F)F.F[P-](F)(F)(F)(F)F.F[P-](F)(F)(F)(F)F.F[P-](F)(F)(F)(F)F.F[P-](F)(F)(F)(F)F.F[P-](F)(F)(F)(F)F.F[P-](F)(F)(F)(F)F.F[P-](F)(F)(F)(F)F.F[P-](F)(F)(F)(F)F`, for which the values for the CC50 in data set [1] and in data set [6] were 20 µg/mL and 9 µg/mL, respectively. In addition, the inhibition result in [2], in data set [3], in data set [9], in data set [10] and in data set [11] was “Dose-dependent effect” in each case. In addition, the IC50 was 180 nM in data set [3]; 1.07 µg/mL in data set [5]; 1.4 µg/mL in data set [7]; 89.1 nM in data set [9]; 111 nM in [10]; 108 nM in [11]. The results for the IC50 in data set [12] and in [13] were 542 nM and 101 nM, respectively. For the same molecule, the result in data set [4] and in data set [8] was inactive.
In the case of `Cc1cn(CCC[n+]2ccc(-c3cc[n+](Cc4cc(C[n+]5ccc(-c6cc[n+](CCCn7cc(C)c(=O)[nH]c7=O)cc6)cc5)cc(-[n+]5ccc(-c6cc[n+](-c7cc(C[n+]8ccc(-c9cc[n+](CCCn%10cc(C)c(=O)[nH]c%10=O)cc9)cc8)cc(C[n+]8ccc(-c9cc[n+](CCCn%10cc(C)c(=O)[nH]c%10=O)cc9)cc8)c7)cc6)cc5)c4)cc3)cc2)c(=O)[nH]c1=O.F[P-](F)(F)(F)(F)F.F[P-](F)(F)(F)(F)F.F[P-](F)(F)(F)(F)F.F[P-](F)(F)(F)(F)F.F[P-](F)(F)(F)(F)F.F[P-](F)(F)(F)(F)F.F[P-](F)(F)(F)(F)F.F[P-](F)(F)(F)(F)F.F[P-](F)(F)(F)(F)F.F[P-](F)(F)(F)(F)F`, the CC50 in data set [1] and in [6] was over 100 µg/mL throughout. Moreover, the inhibition entry in data set [2], in data set [3], in data set [9], in [10] and in data set [11] was “Dose-dependent effect” each time. Besides, the IC50 in data set [3] was 3080 nM; in data set [5] it was 4.62 µg/mL; in [7], 2.4 µg/mL; in [9], 21000 nM; in data set [10], 724 nM; in data set [11], 660 nM. Also, the figures for the IC50 in [12] and in data set [13] were over 32200 nM and 3400 nM, respectively. Moreover, the outcome in data set [4] and in data set [8] was inactive.
For `CC[n+]1ccc(-c2cc[n+](Cc3cc(C[n+]4ccc(-c5cc[n+](CC)cc5)cc4)cc(C[n+]4ccc(-c5cc[n+](Cc6cc(C[n+]7ccc(-c8cc[n+](Cc9cc(C[n+]%10ccc(-c%11cc[n+](CC)cc%11)cc%10)cc(C[n+]%10ccc(-c%11cc[n+](CC)cc%11)cc%10)c9)cc8)cc7)cc(C[n+]7ccc(-c8cc[n+](Cc9cc(C[n+]%10ccc(-c%11cc[n+](CC)cc%11)cc%10)cc(C[n+]%10ccc(-c%11cc[n+](CC)cc%11)cc%10)c9)cc8)cc7)c6)cc5)cc4)c3)cc2)cc1.F[P-](F)(F)(F)(F)F.F[P-](F)(F)(F)(F)F.F[P-](F)(F)(F)(F)F.F[P-](F)(F)(F)(F)F.F[P-](F)(F)(F)(F)F.F[P-](F)(F)(F)(F)F.F[P-](F)(F)(F)(F)F.F[P-](F)(F)(F)(F)F.F[P-](F)(F)(F)(F)F.F[P-](F)(F)(F)(F)F.F[P-](F)(F)(F)(F)F.F[P-](F)(F)(F)(F)F.F[P-](F)(F)(F)(F)F.F[P-](F)(F)(F)(F)F.F[P-](F)(F)(F)(F)F.F[P-](F)(F)(F)(F)F.F[P-](F)(F)(F)(F)F.F[P-](F)(F)(F)(F)F`, the results for the CC50 in [1] and in [6] were 20 µg/mL and 11 µg/mL, respectively. Besides, the inhibition entry in [2], in data set [3], in data set [9], in [10] and in data set [11] was “Dose-dependent effect” each time. Moreover, the IC50 in [3] was 464 nM; in data set [5] it was 0.34 µg/mL; in data set [7], 0.8 µg/mL; in data set [9], 294 nM; in data set [10] it was 260 nM; in data set [11], 378 nM. The IC50 in [12] is 4860 nM; in [13], 309 nM. Further, the result in data set [4] and in data set [8] was inactive.

The term CC50 denotes the concentration giving 50% cytotoxicity. A lower CC50 goes with greater toxicity to the cells. Usually IC50 stands for the point on the concentration scale where inhibition reaches its midpoint.
